According to ChEMBL document CHEMBL1142515, “Synthesis and evaluation of structurally constrained quinazolinone derivatives as potent and selective histamine H3 receptor inverse agonists” (J Med Chem, 2008):

Columns and labels:
Mus musculus [1] = assay: Ex vivo receptor occupancy of histamine H3 receptor expressed in po dosed MDR1a deficient CF1 mouse plasma assessed by brain occupancy/brain to plasma ratio after 2 hrs; type: functional
How it was run: (§1)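 Female wild-type and mdr1a (−/−) CF-1 mice given vehicle or compound po (0.1–3 mg/kg) and decapitated at 2 h. Coronal striatal sections (20 μm) incubated 10 min at room temperature with 400 pM tritiated quinazolinone H3 inverse agonist radioligand in sodium phosphate buffer. Nonspecific binding defined with 10 μM R-α-methylhistamine. Sections imaged 6 h by beta-Imager. Brain Occ90 obtained from occupancy versus brain concentration. Plasma Occ90 = brain Occ90/brain-to-plasma ratio.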

Mus musculus [2] = assay: Toxicity against in ICR mouse assessed as gross behavior activity at 100 mg/kg; type: organism-based; set-up: dose 100 mg/kg; settings: in vivo
How it was run: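 Mice dosed orally at 100 mg/kg. Scored for psychomotor and motor activity, muscle tone, CNS excitation, autonomic responses and reflexes.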

LLC-PK1 [3] = assay: Ratio of permeability from apical to basolateral side over basolateral to apical side in pig LLC-PK1 cells expressing human MDR1; type: ADME, cell-based, Sus scrofa
[4] = Cmax in Sprague-Dawley rat at 1 mg/kg, iv and 3 mg/kg, po; type: ADME, organism-based; settings: in vivo
How it was run: (§2)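 Male SD rats, male Beagle dogs, male rhesus monkeys given single doses iv (PEG400/EtOH/H2O 50/10/40) or po by gavage (0.5% methylcellulose suspension). Rats 1 mg/kg iv and 3 mg/kg po; dogs and monkeys 0.3 mg/kg iv and 1 mg/kg po. Plasma sampled at multiple times up to 24 h, deproteinized with ethanol plus internal standard. Mean of n = 3 animals/dose.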

Histamine H3 receptor [5] = target: Histamine H3 receptor (Mus musculus, UniProt P58406); assay: Displacement of [3H]N-alpha-methylhistamine from mouse recombinant histamine H3 receptor
Sequence of Histamine H3 receptor (Mus musculus, UniProt P58406) (P58406 whole entry): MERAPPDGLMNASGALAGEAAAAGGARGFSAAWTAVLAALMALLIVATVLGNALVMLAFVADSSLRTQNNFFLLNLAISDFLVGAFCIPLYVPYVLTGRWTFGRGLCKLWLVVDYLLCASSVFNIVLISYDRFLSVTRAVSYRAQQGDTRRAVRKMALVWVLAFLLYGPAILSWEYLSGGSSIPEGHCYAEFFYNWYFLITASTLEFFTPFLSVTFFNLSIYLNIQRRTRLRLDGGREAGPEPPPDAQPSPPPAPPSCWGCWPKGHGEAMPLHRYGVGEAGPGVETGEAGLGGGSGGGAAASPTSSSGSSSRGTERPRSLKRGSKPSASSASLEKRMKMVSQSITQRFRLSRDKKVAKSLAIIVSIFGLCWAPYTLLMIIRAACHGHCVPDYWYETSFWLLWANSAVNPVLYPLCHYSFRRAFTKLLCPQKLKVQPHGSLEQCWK

Brain [6] = assay: Drug level in Sprague-Dawley rat brain at 10 mg/kg, po after 2 hrs; type: ADME, organism-based; set-up: dose 10 mg/kg, route oral; settings: in vivo
How it was run: (§3)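 Male SD rats dosed orally at 10 mg/kg. Plasma, brain and CSF concentrations determined 2 h after dosing. Brain/plasma ratio taken from these levels. Mean of n = 3 animals.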

[7] = Plasma concentration in Sprague-Dawley rat at 10 mg/kg, po after 2 hrs; type: ADME, organism-based; set-up: dose 10 mg/kg, route oral; how it was run: as §3
Rattus norvegicus [8] = assay: Ex vivo receptor occupancy of histamine H3 receptor in Sprague-Dawley rat assessed as drug level in brain at 1 mg/kg, po after 2 hrs; type: functional
How it was run: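 Male SD rats given vehicle or 1 mg/kg compound by oral gavage and decapitated at 2 h. Striatal sections (20 μm) incubated 10 min at room temperature with 400 pM tritiated H3 inverse agonist radioligand in sodium phosphate buffer. Nonspecific binding defined with 10 μM R-α-methylhistamine. Beta-Imager exposure 6 h. Drug levels measured by LC-MS/MS.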

Histamine H3 receptor [9] = target: T1, Histamine H3 receptor (Homo sapiens, UniProt Q9Y5N1); assay: Displacement of [3H]N-alpha-methylhistamine from human recombinant histamine H3 receptor expressed in CHO-K1 cells; type: cell-based
T1 sequence (Q9Y5N1 whole entry): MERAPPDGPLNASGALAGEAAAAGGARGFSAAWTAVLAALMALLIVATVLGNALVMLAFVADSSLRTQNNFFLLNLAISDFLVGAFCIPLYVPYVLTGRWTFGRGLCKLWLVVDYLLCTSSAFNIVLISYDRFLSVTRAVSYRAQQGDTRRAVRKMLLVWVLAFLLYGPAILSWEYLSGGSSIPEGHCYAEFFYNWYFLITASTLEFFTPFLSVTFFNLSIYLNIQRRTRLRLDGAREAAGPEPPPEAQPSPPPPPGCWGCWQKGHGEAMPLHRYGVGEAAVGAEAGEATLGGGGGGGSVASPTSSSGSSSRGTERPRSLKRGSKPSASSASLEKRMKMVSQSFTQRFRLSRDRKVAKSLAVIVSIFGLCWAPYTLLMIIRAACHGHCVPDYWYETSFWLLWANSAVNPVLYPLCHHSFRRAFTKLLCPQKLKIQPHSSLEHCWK

Histamine H3 receptor [10] = target: Histamine H3 receptor (Rattus norvegicus, UniProt Q9QYN8); assay: Displacement of [3H]N-alpha-methylhistamine from rat recombinant histamine H3 receptor expressed in HEK293 cells; type: cell-based
Sequence of Histamine H3 receptor (Rattus norvegicus, UniProt Q9QYN8) (Q9QYN8 whole entry): as the sequence (P58406 whole entry) above, with A15T, T286A, G290A, H387R, V389I counted along it

Rattus norvegicus [11] = assay: Increase in tele-methylhistamine level in po dosed Sprague-Dawley rat brain after 2 hrs relative to control; type: functional, organism-based
How it was run: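 Male SD rats given vehicle (0.5% methylcellulose) or compound po at 1, 3, 10 mg/kg, co-dosed with pargyline ip. Decapitated at 2 h and brains homogenized. tele-Methylhistamine measured by HPLC with fluorometry after solid-phase extraction. Mean ± SE from five experiments. Compared with vehicle by ANOVA with Dunnett's test.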

[12] = Plasma clearance in Beagle dog at 0.3 mg/kg, iv; type: ADME, organism-based, Canis lupus familiaris; set-up: dose 0.3 mg/kg, route intravenous; how it was run: as §2
[13] = AUC (0 to infinity) in Sprague-Dawley rat at 3 mg/kg, po; type: ADME, organism-based; set-up: time infinity, dose 3 mg/kg, route oral; settings: plasma; how it was run: as §2
[14] = Ex vivo drug level wild type mdr1a (+/+) CF1 mouse plasma at 1 mg/kg, po after 2 hrs; type: ADME, organism-based; set-up: dose 1 mg/kg, route oral; settings: read-out: Drug uptake
How it was run: (§4)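 Female mdr1a (+/+) and mdr1a (−/−) CF-1 mice dosed by oral gavage. Terminal blood and whole brain collected 2 h later. Brain homogenized by ultrasonication in 4 volumes water. Plasma and brain deproteinized with ethanol plus internal standard, then measured by LC-MS/MS (positive ESI, MRM). Mean ± SE, n = 3. Brain/plasma ratios calculated from mean values.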

[15] = Cmax in rhesus monkey at 0.3 mg/kg, iv and 1 mg/kg, po; type: ADME, organism-based, Macaca mulatta; settings: in vivo; how it was run: as §2
Histamine H1 receptor = Histamine H1 receptor (Homo sapiens, UniProt P35367); assay: Inhibition of human histamine H1 receptor
Sequence of Histamine H1 receptor (P35367 whole entry): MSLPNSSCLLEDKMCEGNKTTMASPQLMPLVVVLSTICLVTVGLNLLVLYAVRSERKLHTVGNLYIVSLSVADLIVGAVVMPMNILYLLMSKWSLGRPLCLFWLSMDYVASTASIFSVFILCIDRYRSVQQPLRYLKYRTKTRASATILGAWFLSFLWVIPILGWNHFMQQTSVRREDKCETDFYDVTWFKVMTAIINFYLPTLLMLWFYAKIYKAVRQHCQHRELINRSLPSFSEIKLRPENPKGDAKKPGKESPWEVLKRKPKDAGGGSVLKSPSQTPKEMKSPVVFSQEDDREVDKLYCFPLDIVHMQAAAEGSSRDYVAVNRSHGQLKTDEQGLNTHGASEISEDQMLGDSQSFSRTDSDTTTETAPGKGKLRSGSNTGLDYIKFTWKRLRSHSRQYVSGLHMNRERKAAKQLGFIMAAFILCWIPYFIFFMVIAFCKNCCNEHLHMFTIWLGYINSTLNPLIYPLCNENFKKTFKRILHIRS

Histamine H3 receptor [16] = target: T1, Histamine H3 receptor; assay: Antagonist activity at human cloned histamine H3 receptor expressed in CHO-K1 cells assessed as inhibition of R-alpha-methylhistamine-induced [35S]GTPgammaS binding; type: functional, cell-based
[17] = Ex vivo drug level in mdr1a (-/-) deficient CF1 mouse plasma at 1 mg/kg, po after 2 hrs; type: ADME, organism-based; set-up: dose 1 mg/kg, route oral; settings: read-out: Drug uptake; how it was run: as §4
[18] = target: Voltage-gated inwardly rectifying potassium channel KCNH2 (Homo sapiens, UniProt Q12809); assay: Antagonist activity at human ERG in HEK293 cells assessed as inhibition of [35S]N-[(4R)-1'-[(2R)-6-cyano-1,2,3,4-tetrahydro-2-naphthalenyl]-3,4-dihydro-4-hydroxyspiro[2H-1-benzopyran-2,4'-piperidin]-6-yl]methanesulfonamide binding
Sequence of Voltage-gated inwardly rectifying potassium channel KCNH2 (Q12809 whole entry): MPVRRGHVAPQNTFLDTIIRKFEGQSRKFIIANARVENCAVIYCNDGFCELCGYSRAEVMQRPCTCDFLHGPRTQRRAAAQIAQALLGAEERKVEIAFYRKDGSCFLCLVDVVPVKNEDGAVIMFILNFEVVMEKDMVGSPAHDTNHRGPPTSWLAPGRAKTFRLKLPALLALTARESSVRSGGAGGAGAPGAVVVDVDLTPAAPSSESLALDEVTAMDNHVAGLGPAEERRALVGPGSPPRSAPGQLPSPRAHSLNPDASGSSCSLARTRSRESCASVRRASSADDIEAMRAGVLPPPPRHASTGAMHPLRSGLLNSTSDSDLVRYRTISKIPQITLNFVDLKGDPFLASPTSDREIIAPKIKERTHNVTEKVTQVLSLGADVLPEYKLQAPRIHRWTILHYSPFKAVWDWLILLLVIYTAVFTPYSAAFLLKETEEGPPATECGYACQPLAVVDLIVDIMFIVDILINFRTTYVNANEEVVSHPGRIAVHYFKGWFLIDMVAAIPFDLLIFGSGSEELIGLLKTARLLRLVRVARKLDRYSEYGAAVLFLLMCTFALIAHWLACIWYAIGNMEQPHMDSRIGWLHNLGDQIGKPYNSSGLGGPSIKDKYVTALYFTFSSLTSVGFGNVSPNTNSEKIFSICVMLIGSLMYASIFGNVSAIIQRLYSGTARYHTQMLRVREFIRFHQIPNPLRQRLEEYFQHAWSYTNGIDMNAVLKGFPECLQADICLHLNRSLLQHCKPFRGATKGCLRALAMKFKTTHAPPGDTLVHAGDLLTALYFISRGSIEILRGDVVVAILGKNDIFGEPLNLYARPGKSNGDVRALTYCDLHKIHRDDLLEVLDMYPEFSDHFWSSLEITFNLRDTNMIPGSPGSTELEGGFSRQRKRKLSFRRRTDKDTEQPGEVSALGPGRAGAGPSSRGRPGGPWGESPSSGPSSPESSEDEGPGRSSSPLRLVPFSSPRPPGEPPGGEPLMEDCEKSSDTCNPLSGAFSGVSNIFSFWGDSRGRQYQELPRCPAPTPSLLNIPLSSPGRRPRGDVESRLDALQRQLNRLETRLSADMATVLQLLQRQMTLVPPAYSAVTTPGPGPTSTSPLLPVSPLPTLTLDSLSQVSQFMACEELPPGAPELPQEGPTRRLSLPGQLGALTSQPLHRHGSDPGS

[19] = Ratio of drug level brain to plasma in wild type mdr1a (+/+) CF1 mouse at 1 mg/kg, po after 2 hrs; type: ADME, organism-based; set-up: dose 1 mg/kg, route oral; settings: read-out: BPR; how it was run: as §4
[20] = AUC (0 to infinity) in Beagle dog at 1 mg/kg, po; type: ADME, organism-based, Canis lupus familiaris, Plasma; set-up: time infinity, dose 1 mg/kg, route oral; settings: Beagle, plasma; how it was run: as §2
[21] = Cmax in Beagle dog at 0.3 mg/kg, iv and 1 mg/kg, po; type: ADME, organism-based, Canis lupus familiaris; settings: in vivo; how it was run: as §2
Mus musculus [22] = assay: Ex vivo receptor occupancy of histamine H3 receptor expressed in wild type po dosed CF1 mouse brain after 2 hrs; type: functional; how it was run: as §1
[23] = Drug level in Sprague-Dawley rat cerebrospinal fluid at 10 mg/kg, po after 2 hrs; type: ADME, organism-based; set-up: dose 10 mg/kg, route oral; settings: read-out: Drug uptake; how it was run: as §3
[24] = Ratio of drug level brain to plasma in mdr1a (-/-) deficient CF1 mouse at 1 mg/kg, po after 2 hrs; type: ADME, organism-based; set-up: dose 1 mg/kg, route oral; settings: read-out: BPR; how it was run: as §4
Mus musculus [25] = assay: Ex vivo receptor occupancy of histamine H3 receptor expressed in po dosed wild type CF1 mouse plasma assessed by brain occupancy/brain to plasma ratio after 2 hrs; type: functional; how it was run: as §1
[26] = Cmax in anesthetized Beagle dog at 3 mg/kg, iv; type: ADME, organism-based, Canis lupus familiaris; set-up: dose 3 mg/kg, route intravenous; settings: in vivo
How it was run: (§5)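 Anesthetized, ventilated dogs given 3 mg/kg iv and monitored for cardiovascular effects.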

[27] = Plasma clearance in Sprague-Dawley rat at 1 mg/kg, iv; type: ADME, organism-based; set-up: dose 1 mg/kg, route intravenous; how it was run: as §2
Canis familiaris = assay: Toxicity against in anesthetized Beagle dog assessed as cardiovascular effects; type: organism-based, Canis lupus familiaris; settings: in vivo; how it was run: as §5
[28] = Oral bioavailability in Beagle dog at 1 mg/kg; type: ADME, organism-based, Canis lupus familiaris; settings: Beagle, in vivo; how it was run: as §2
[29] = AUC (0 to infinity) in rhesus monkey at 1 mg/kg, po; type: ADME, organism-based, Macaca mulatta, Plasma; set-up: time infinity, dose 1 mg/kg, route oral; settings: plasma; how it was run: as §2
Brain [30] = assay: Ex vivo drug level in wild type mdr1a (+/+) CF1 mouse brain at 1 mg/kg, po after 2 hrs; type: ADME, organism-based; set-up: dose 1 mg/kg, route oral; how it was run: as §4
Histamine H4 receptor = Histamine H4 receptor (Homo sapiens, UniProt Q9H3N8); assay: Inhibition of human histamine H4 receptor
Sequence of Histamine H4 receptor (Q9H3N8 whole entry): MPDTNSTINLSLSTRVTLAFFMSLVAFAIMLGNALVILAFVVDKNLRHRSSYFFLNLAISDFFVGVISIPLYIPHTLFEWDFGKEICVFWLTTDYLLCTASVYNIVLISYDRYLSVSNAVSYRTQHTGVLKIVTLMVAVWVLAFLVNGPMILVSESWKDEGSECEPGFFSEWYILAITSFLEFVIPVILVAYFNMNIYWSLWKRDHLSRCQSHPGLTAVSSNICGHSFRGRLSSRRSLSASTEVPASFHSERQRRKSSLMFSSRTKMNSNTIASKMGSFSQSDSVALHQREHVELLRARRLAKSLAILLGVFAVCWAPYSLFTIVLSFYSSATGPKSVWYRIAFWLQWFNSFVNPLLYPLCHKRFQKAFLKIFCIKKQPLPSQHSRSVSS

Histamine H2 receptor = Histamine H2 receptor (Homo sapiens, UniProt P25021); assay: Inhibition of human histamine H2 receptor
Sequence of Histamine H2 receptor (P25021 whole entry): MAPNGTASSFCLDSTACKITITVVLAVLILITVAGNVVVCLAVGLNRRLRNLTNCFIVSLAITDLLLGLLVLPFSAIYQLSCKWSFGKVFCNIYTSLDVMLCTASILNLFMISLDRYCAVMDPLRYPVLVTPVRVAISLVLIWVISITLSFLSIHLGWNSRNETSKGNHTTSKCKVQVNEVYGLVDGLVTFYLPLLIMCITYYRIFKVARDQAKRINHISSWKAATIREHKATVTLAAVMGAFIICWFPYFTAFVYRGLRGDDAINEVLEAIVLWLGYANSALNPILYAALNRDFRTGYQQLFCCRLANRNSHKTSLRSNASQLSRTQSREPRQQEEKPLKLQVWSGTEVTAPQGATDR

[31] = Oral bioavailability in rhesus monkey at 1 mg/kg; type: ADME, organism-based, Macaca mulatta; settings: in vivo; how it was run: as §2
LLC-PK1 [32] = assay: Ratio of permeability from apical to basolateral side over basolateral to apical side in pig LLC-PK1 cells expressing mouse MDR1a; type: ADME, cell-based, Sus scrofa
Brain [33] = assay: Ex vivo drug level in mdr1a deficient CF1 mouse brain at 1 mg/kg, po after 2 hrs; type: ADME, organism-based; set-up: dose 1 mg/kg, route oral; how it was run: as §4
[34] = Oral bioavailability in Sprague-Dawley rat at 3 mg/kg; type: ADME, organism-based; settings: in vivo; how it was run: as §2
[35] = Plasma clearance in rhesus monkey at 0.3 mg/kg, iv; type: ADME, organism-based, Macaca mulatta; set-up: dose 0.3 mg/kg, route intravenous; how it was run: as §2
[36] = Ratio of drug level in cerebrospinal fluid to brain in Sprague-Dawley rat at 10 mg/kg, po after 2 hrs; type: ADME, organism-based, CSF/Brain; set-up: dose 10 mg/kg, route oral; settings: in vivo
[37] = Ratio of drug level in brain to plasma in Sprague-Dawley rat at 10 mg/kg, po after 2 hrs; type: ADME, organism-based; set-up: dose 10 mg/kg, route oral; settings: read-out: BPR; how it was run: as §3

SMILES: Cc1nc2cccc(C(F)(F)F)c2c(=O)n1-c1ccc(OC2CCN(C3CCC3)CC2)cc1
- Occ90 (Mus musculus [1]): 11 nM
- Activity (Mus musculus [2]): Non-toxic
- Ratio (LLC-PK1 [3]): 0.7
- Cmax [4]: 420 nM
- Ki (Histamine H3 receptor [5]): 3.9 nM
- Drug uptake (Brain [6]): 2.3 nmol/g
- concentration at 2 h [7]: 700 nM
- Activity (Rattus norvegicus [8]): >90%
- Ki (Histamine H3 receptor [9]): 3.6 nM
- Ki (Histamine H3 receptor [10]): 2.3 nM
- Activity (Rattus norvegicus [11]): Dose-dependent effect
- clearance [12]: 13 mL/min/kg
- AUC(0-inf) [13]: 1.66 µM·h
- concentration at 2 h [14]: 12 nM
- Cmax [15]: 50 nM
- IC50 (Histamine H1 receptor): > 10000 nM
- IC50 (Histamine H3 receptor [16]): 0.33 nM
- concentration at 2 h [17]: 10 nM
- IC50 [18]: > 10000 nM
- Kp at 2 h [19]: 2.6
- AUC(0-inf) [20]: 1.3 µM·h
- Cmax [21]: 280 nM
- Occ90 (Mus musculus [22]): 0.15 nmol/g
- concentration at 2 h [23]: 110 nM
- Kp at 2 h [24]: 13
- Occ90 (Mus musculus [25]): 58 nM
- Cmax [26]: 3200 nM
- clearance [27]: 24 mL/min/kg
- Activity (Canis familiaris): Non-toxic
- bioavailability [28]: 46%
- AUC(0-inf) [29]: 0.15 µM·h
- Drug uptake (Brain [30]): 0.031 nmol/g
- IC50 (Histamine H4 receptor): > 10000 nM
- IC50 (Histamine H2 receptor): > 10000 nM
- bioavailability [31]: 11%
- Ratio (LLC-PK1 [32]): 2.5
- Drug uptake (Brain [33]): 0.137 nmol/g
- bioavailability [34]: 33%
- clearance [35]: 26 mL/min/kg
- Ratio [36]: 0.05
- Kp at 2 h [37]: 3.3
